In ChEMBL document CHEMBL1212742 (2010):
Values after ≈ are worked out from the molar mass of the structure shown.

Assays:
Type in all cases: functional
[1] = system: Mycobacterium tuberculosis; experiment: Antimicrobial activity against Mycobacterium tuberculosis NJT210TGC harboring embB406 GGC-TGC(Gly-Cys) mutation in embB gene after 4 weeks
Outline: (§1)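 Isogenic embB mutants made by allelic exchange in strain 210. PCR-built fragments carried the codon of interest; double-crossover colonies were screened by molecular beacon assay and confirmed by direct embB sequencing. MICs of EMB, INH and RIF were determined by radiometric Bactec 460TB and 7H10 agar proportion, alongside parent 210.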

[2] = system: Mycobacterium tuberculosis; experiment: Antimicrobial activity against Mycobacterium tuberculosis NJT210TCC harboring embB406 GGC-TCC(Gly-Ser) mutation in embB gene after 4 weeks; outline: as §1
[3] = system: Mycobacterium tuberculosis; experiment: Antimicrobial activity against Mycobacterium tuberculosis NJT210CGG harboring embB497 CAG-CGG(Gln-Arg) mutation in embB gene after 4 weeks; outline: as §1
[4] = system: Mycobacterium tuberculosis; experiment: Antimicrobial activity against Mycobacterium tuberculosis NJT210GCC harboring embB406 GGC-GCC(Gly-Ala) mutation in embB gene after 4 weeks; outline: as §1
[5] = system: Mycobacterium tuberculosis; experiment: Antimicrobial activity against Mycobacterium tuberculosis NJT210GAC harboring embB406 GGC-GAC(Gly-Asp) mutation in embB gene after 4 weeks; outline: as §1
[6] = system: Mycobacterium tuberculosis; experiment: Antimicrobial activity against Mycobacterium tuberculosis 8C5 harboring embC13 CGG-CTG(Arg-Leu) mutation in embCAB gene after 4 weeks by 7H agar proportion method
Outline: (§2)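 EMB MIC by 7H10 agar proportion for clones selected from M. tuberculosis strain 210. About 10^9 cells from liquid culture (OD600 ~1.5, resuspended in 7H9) were plated on 7H10 with EMB at 8, 16 or 32 µg/ml final, incubated 37°C for 4 weeks. Colonies were subcultured in EMB-free 7H9 before testing, and embCAB was genotyped.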

[7] = system: Mycobacterium tuberculosis; experiment: Antimicrobial activity against Mycobacterium tuberculosis 16C7 harboring embB445 CAG-CGG(Gln-Arg) mutation in embCAB gene after 4 weeks by Bactec 460TB method
Outline: (§3)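 EMB MIC by radiometric Bactec 460TB liquid method for clones from strain 210. The clones were selected on 7H10 containing 8, 16 or 32 µg/ml EMB final (~10^9 cells plated, 37°C, 4 weeks), then subcultured in 7H9 without EMB before MIC testing. embCAB was genotyped.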

[8] = system: Mycobacterium tuberculosis; experiment: Antimicrobial activity against Mycobacterium tuberculosis 32C5 harboring embB324 GGC-CGC(Gly-Arg) mutation in embCAB gene after 4 weeks by 7H agar proportion method; outline: as §2
[9] = system: Mycobacterium tuberculosis; experiment: Antimicrobial activity against Mycobacterium tuberculosis 16C11 harboring embB397 CCG-TCG(Pro-Ser) mutation in embCAB gene after 4 weeks by 7H agar proportion method; outline: as §2
[10] = system: Mycobacterium tuberculosis; experiment: Antimicrobial activity against Mycobacterium tuberculosis 8C5 harboring embC13 CGG-CTG(Arg-Leu) mutation in embCAB gene after 4 weeks by Bactec 460TB method; outline: as §3
[11] = system: Mycobacterium tuberculosis; experiment: Antimicrobial activity against Mycobacterium tuberculosis 16C14 harboring embB445 CAG-CGG(Gln-Arg) mutation in embCAB gene after 4 weeks by Bactec 460TB method; outline: as §3
[12] = system: Mycobacterium tuberculosis; experiment: Antimicrobial activity against Mycobacterium tuberculosis 32C4 harboring embB497 CAG-CGG(Gln-Arg) mutation in embCAB gene after 4 weeks by Bactec 460TB method
[13] = system: Mycobacterium tuberculosis; experiment: Antimicrobial activity against Mycobacterium tuberculosis 32C1 harboring embB445 CAG-CGG(Gln-Arg) mutation in embCAB gene after 4 weeks by 7H agar proportion method; outline: as §2
[14] = system: Mycobacterium tuberculosis; experiment: Antimicrobial activity against Mycobacterium tuberculosis 32C3 harboring embB497 CAG-CGG(Gln-Arg) mutation in embCAB gene after 4 weeks by Bactec 460TB method; outline: as §3
[15] = system: Mycobacterium tuberculosis; experiment: Antimicrobial activity against Mycobacterium tuberculosis 16C15 harboring embB497 CAG-CGG(Gln-Arg) mutation in embCAB gene after 4 weeks by Bactec 460TB method; outline: as §3
[16] = system: Mycobacterium tuberculosis; experiment: Antimicrobial activity against Mycobacterium tuberculosis 16C16 harboring embB1024 GAC-AAC(Asp-Asn) mutation in embCAB gene after 4 weeks by 7H agar proportion method; outline: as §2
[17] = system: Mycobacterium tuberculosis; experiment: Antimicrobial activity against Mycobacterium tuberculosis 32C2 harboring embB497 CAG-CGG(Gln-Arg) mutation in embCAB gene after 4 weeks by Bactec 460TB method; outline: as §3
[18] = system: Mycobacterium tuberculosis; experiment: Antimicrobial activity against Mycobacterium tuberculosis 16C16 harboring embB1024 GAC-AAC(Asp-Asn) mutation in embCAB gene after 4 weeks by Bactec 460TB method; outline: as §3
[19] = system: Mycobacterium tuberculosis; experiment: Antimicrobial activity against Mycobacterium tuberculosis 32C1 harboring embB445 CAG-CGG(Gln-Arg) mutation in embCAB gene after 4 weeks by Bactec 460TB method; outline: as §3
[20] = system: Mycobacterium tuberculosis; experiment: Antimicrobial activity against Mycobacterium tuberculosis harboring mutation in embB306 gene after 4 weeks
[21] = system: Mycobacterium tuberculosis; experiment: Antimicrobial activity against Mycobacterium tuberculosis 32C5 harboring embB324 GGC-CGC(Gly-Arg) mutation in embCAB gene after 4 weeks by Bactec 460TB method; outline: as §3
[22] = system: Mycobacterium tuberculosis; experiment: Antimicrobial activity against Mycobacterium tuberculosis 8C7 harboring embB445 CAG-CGG(Gln-Arg) mutation in embCAB gene after 4 weeks by 7H agar proportion method; outline: as §2
[23] = system: Mycobacterium tuberculosis; experiment: Antimicrobial activity against Mycobacterium tuberculosis 16C14 harboring embB445 CAG-CGG(Gln-Arg) mutation in embCAB gene after 4 weeks by 7H agar proportion method; outline: as §2
[24] = system: Mycobacterium tuberculosis; experiment: Antimicrobial activity against Mycobacterium tuberculosis 16C11 harboring embB397 CCG-TCG(Pro-Ser) mutation in embCAB gene after 4 weeks by Bactec 460TB method; outline: as §3
[25] = system: Mycobacterium tuberculosis; experiment: Antimicrobial activity against Mycobacterium tuberculosis 8C7 harboring embB445 CAG-CGG(Gln-Arg) mutation in embCAB gene after 4 weeks by Bactec 460TB method; outline: as §3
[26] = system: Mycobacterium tuberculosis; experiment: Antimicrobial activity against Mycobacterium tuberculosis 16C9 harboring embB497 CAG-CGG(Gln-Arg) mutation in embCAB gene after 4 weeks by Bactec 460TB method; outline: as §3

CO[C@H]1/C=C/O[C@@]2(C)Oc3c(C)c(O)c4c(O)c(c(/C=N/N5CCN(C)CC5)c(O)c4c3C2=O)NC(=O)/C(C)=C\C=C\[C@H](C)[C@H](O)[C@@H](C)[C@@H](O)[C@@H](C)[C@H](OC(C)=O)[C@@H]1C [RIFAMPIN]
MIC [1]: 0.05 µg/mL (≈ 0.0608 µM) | MIC [2]: 0.05 µg/mL (≈ 0.0608 µM) | MIC [3]: 0.05 µg/mL (≈ 0.0608 µM) | MIC [4]: 0.05 µg/mL (≈ 0.0608 µM) | MIC [5]: 0.05 µg/mL (≈ 0.0608 µM)

CC[C@@H](CO)NCCN[C@@H](CC)CO [ETHAMBUTOL]
MIC [6]: 8 µg/mL (≈ 39.2 µM) | MIC [7]: 8 µg/mL (≈ 39.2 µM) | MIC [8]: 8 µg/mL (≈ 39.2 µM) | MIC [9]: 8 µg/mL (≈ 39.2 µM) | MIC [10]: 4 µg/mL (≈ 19.6 µM) | MIC [11]: 8 µg/mL (≈ 39.2 µM) | MIC [12]: 4 µg/mL (≈ 19.6 µM) | MIC [13]: 6 µg/mL (≈ 29.4 µM) | MIC [14]: 12 µg/mL (≈ 58.7 µM) | MIC [1]: 7 µg/mL (≈ 34.3 µM) | MIC [15]: 12 µg/mL (≈ 58.7 µM) | MIC [16]: 8 µg/mL (≈ 39.2 µM) | MIC [17]: 12 µg/mL (≈ 58.7 µM) | MIC [18]: 3 µg/mL (≈ 14.7 µM) | MIC [2]: 6 µg/mL (≈ 29.4 µM) | MIC [19]: 2 µg/mL (≈ 9.79 µM) | MIC [20]: >20 µg/mL | MIC [3]: 12 µg/mL (≈ 58.7 µM) | MIC [21]: 8 µg/mL (≈ 39.2 µM) | MIC [22]: 4 µg/mL (≈ 19.6 µM) | MIC [4]: 7 µg/mL (≈ 34.3 µM) | MIC [5]: 7 µg/mL (≈ 34.3 µM) | MIC [23]: 16 µg/mL (≈ 78.3 µM) | MIC [24]: 5 µg/mL (≈ 24.5 µM) | MIC [25]: 2 µg/mL (≈ 9.79 µM) | MIC [26]: 12 µg/mL (≈ 58.7 µM)

NNC(=O)c1ccncc1 [ISONIAZID]
MIC [1]: 0.05 µg/mL (≈ 0.365 µM) | MIC [2]: 0.05 µg/mL (≈ 0.365 µM) | MIC [3]: 0.05 µg/mL (≈ 0.365 µM) | MIC [4]: 0.05 µg/mL (≈ 0.365 µM) | MIC [5]: 0.05 µg/mL (≈ 0.365 µM)
